# How the values were obtained:
# [1] = tested on: L-cystine stone formation in Slc3a1-knockout mouse model of cystinuria; assay: In vivo efficacy in Slc3a1-knockout mouse model of cystinuria; set-up: species or system Slc3a1-knockout male mice; conditions: 150 μmol/kg by gavage daily for 8 weeks
# [2] = L-cystine crystallization inhibition assay; conditions: from EC50 values
# Outline: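 Supersaturated L-cystine (2.9 mM in Millipore water) was incubated with varying test compound concentrations for 72 h at room temperature, then centrifuged. L-cystine remaining in the supernatant was measured. EC50 came from dose–response curves, and relative potency was expressed as a ratio of EC50 values against reference inhibitors.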
# [3] = Oral bioavailability and pharmacokinetics in Slc3a1-knockout mice; assay type: in vivo; conditions: male, mouse, plasma, 150 umol/kg
# Outline: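 Male Slc3a1-knockout mice (4 per route) received a single oral gavage of 150 μmol/kg in normal saline (100 μL) or a tail-vein iv dose of 30 μmol/kg. About 60 μL saphenous blood was drawn pre-dose and at 5, 15, 30 min and 1, 4, 8, 24 h. Plasma was stored at −80 °C. Parent and mixed-disulfide metabolite were quantified by LC-MS/MS against synthetic metabolite standard. F was derived from oral versus iv exposure.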
smiles,measurement,setting,value
"N[C@@H](CSSC[C@H](N)C(=O)N1CCC2(CCCN2)CC1)C(=O)N1CCC2(CCCN2)CC1 [compound 3, 8-L-cystinyl bis(1,8-diazaspiro[4.5]decane)]",Effect on growth,[1],no adverse effect on growth
same,Mice with stones in treated group,[1]; water group 28 of 51,1 out of 25
same,Fold more potent than CDME in inhibiting L-cystine crystallization,[2],about 120 ×
same,Fold more potent than LH708 in inhibiting L-cystine crystallization,[2],about 2 ×
same,Fold more potent than CDME in inhibiting L-cystine crystallization,[2]; listed as LH1753,120 ×
same,Fold more potent than LH708 in inhibiting L-cystine crystallization,[2]; listed as LH1753,2 ×
same,CL/F,[3],8 L/h/kg
same,Vd/F,[3],7 L/kg

# From publication PMC11247636 (ACS Medicinal Chemistry Letters, 2024)
